Data published in the RNAGym collection of RNA variant scans (doi:10.1126/science.aae0568).
This sample holds only a part of the variants without activity.

B1: tRNA (parent)
chain: GUUCCGUUGGCGUAAUGGUAACGCGUCUCCCUCCUAAGGAGAAGACUGCGGGUUCGAGUCCCGUACGGAACG

Variants of: B1
Experiment: yeast fitness relative to wild type (ratio to wild type); higher = fitter; tRNA-Arg(CCU), competitive growth, 37 C, YPD
Procedure, shortened: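 Variants of the tRNA-Arg(CCU) gene, chemically synthesised with a 3% per-site mutation rate at 69 sites, were placed at the native genomic locus in Saccharomyces cerevisiae. The pooled strains were competed in YPD at 37°C for 24 hours in six parallel replicates. Gene amplicons from the start population and from each end population were read by 100-nucleotide paired-end sequencing. Darwinian fitness relative to wild type came from changes in genotype frequencies; genotypes needed ≥ 100 starting reads, and estimates < 0.5 were set to 0.5.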

| Variant | yeast fitness |
| --- | --- |
| C22G A45G C49U A70U | ≤ 0.5 |
| C22G A45U | 0.712 |
| C22G A45U G48C C49G | ≤ 0.5 |
| C22G C24A C27U U59A | ≤ 0.5 |
| C22G C24A G38A | 0.544 |
| C22G C24A G38A G44C U59A | ≤ 0.5 |
| C22G C24A G38A G67A | 0.531 |
| C22G C24G A45C G63C | 0.563 |
| C22G C24G C55G | ≤ 0.5 |
| C22G C24U A43C A70U | ≤ 0.5 |
| C22G C27G | 0.597 |
| C22G C27G C29G C34A A43U | ≤ 0.5 |
| C22G C27G C31G | 0.571 |
| C22G C27G C31G C49A G52A | ≤ 0.5 |
| C22G C27G C31G C49U C61G A69U | 0.534 |
| C22G C27G C31G C61G A69U | 0.62 |
| C22G C27G U59C C61U C62U G68U | ≤ 0.5 |
| C22G C27G U59C C62U G68U | 0.529 |
| C22G C27U C62A A65G | ≤ 0.5 |
| C22G C27U U35C G39C A42C G48A | ≤ 0.5 |
| C22G C29A | 0.662 |
| C22G C29A A45U | 0.615 |
| C22G C29A G63A | 0.553 |
| C22G C29A U53A C66U | ≤ 0.5 |

| Variant | yeast fitness |
| --- | --- |
| C22G C29G C46U G63A A70U | ≤ 0.5 |
| C22G C29G G41C | ≤ 0.5 |
| C22G C29G G68C | ≤ 0.5 |
| C22G C30G C33G A37U C61G | 0.683 |
| C22G C30G C55A | ≤ 0.5 |
| C22G C30U U54C | 0.554 |
| C22G C31A A43G A69U | ≤ 0.5 |
| C22G C31G C49U | 0.605 |
| C22G C31G C49U U54G | 0.568 |
| C22G C31G C61U | 0.587 |
| C22G C31G C62U G68C | ≤ 0.5 |
| C22G C31G C66U | 0.64 |
| C22G C31G G67A | 0.615 |
| C22G C31U C49U C61A | ≤ 0.5 |
| C22G C31U C61G | 0.614 |
| C22G C31U U53A | ≤ 0.5 |
| C22G C31U U64C | 0.748 |
| C22G C33G | 0.685 |
| C22G C33G A36U | ≤ 0.5 |
| C22G C34A A36U | 0.656 |
| C22G C34A A36U A42C C46G | ≤ 0.5 |
| C22G C34A A42G C66A | ≤ 0.5 |
| C22G C34A G58A C66A | ≤ 0.5 |
| C22G C34A G67U | ≤ 0.5 |

| Variant | yeast fitness |
| --- | --- |
| C22G C34U | 0.696 |
| C22G C34U A43C A69U | ≤ 0.5 |
| C22G C49G C62G | ≤ 0.5 |
| C22G C49G C66A | ≤ 0.5 |
| C22G C49G G68C | 0.529 |
| C22G C49U C62G | 0.558 |
| C22G C55U | 0.739 |
| C22G C55U U59A A65C | ≤ 0.5 |
| C22G C60A | 0.679 |
| C22G C66U | 0.896 |
| C22G G23C A42U C62A | ≤ 0.5 |
| C22G G23C C27A U28C C60A | ≤ 0.5 |
| C22G G25A G41C A57U | ≤ 0.5 |
| C22G G25C A37G | ≤ 0.5 |
| C22G G25C U26C C27G A40G | ≤ 0.5 |
| C22G G25C U35C A37G A65U | ≤ 0.5 |
| C22G G39A G67C | 0.526 |
| C22G G41A A43C G51C C66U G67U | ≤ 0.5 |
| C22G G41A G48C G68C | ≤ 0.5 |
| C22G G44C A70C | 0.553 |
| C22G G44C C55U | 0.564 |
| C22G G48C A69C | 0.589 |
| C22G G48C G67C | ≤ 0.5 |
| C22G G50A | 0.837 |

| Variant | yeast fitness |
| --- | --- |
| C22G G50C A57G | ≤ 0.5 |
| C22G G52A | 0.772 |
| C22G G58A | 1.07 |
| C22G G68A | 0.813 |
| C22G U26A | 1.08 |
| C22G U26A C29G A70U | 0.591 |
| C22G U28A A40U A57U | 0.657 |
| C22G U28A C31G G39A C55A G68C | ≤ 0.5 |
| C22G U28C C29A A42C | ≤ 0.5 |
| C22G U28C U47A | ≤ 0.5 |
| C22G U32A | 0.71 |
| C22G U32C A43G G52A C61G | ≤ 0.5 |
| C22G U32C G67A | 0.564 |
| C22G U32C U54A A65G | ≤ 0.5 |
| C22G U35C | 0.8 |
| C22G U35C A57C | 0.61 |
| C22G U47A A70C | ≤ 0.5 |
| C22G U47A G52A | ≤ 0.5 |
| C22G U47G C66U A69C | ≤ 0.5 |
| C22G U54A U59A C61U | ≤ 0.5 |
| C22G U64G | 0.8 |
| C22U A36C A45C C55G C62A G68A | ≤ 0.5 |
| C22U A36C A65G | 0.564 |
| C22U A36C A69C | ≤ 0.5 |

| Variant | yeast fitness |
| --- | --- |
| C22U A36G G51C A65C | 0.6 |
| C22U A40C A70U | 0.545 |
| C22U A40G | 0.834 |
| C22U A40G A43U C46G C49G A70G | ≤ 0.5 |
| C22U A40G A43U C46G C49G C62U | 0.531 |
| C22U A40U A43U | ≤ 0.5 |
| C22U A40U A43U C46U C55U A65U | ≤ 0.5 |
| C22U A40U U47C | 0.544 |
| C22U A42C A57C | ≤ 0.5 |
| C22U A42G C55G A70U | 0.556 |
| C22U A42U C49G | ≤ 0.5 |
| C22U A42U G44U G63A | 0.608 |
| C22U A42U G51C C62U | ≤ 0.5 |
| C22U A43C C46A | 0.626 |
| C22U A45G | 0.747 |
| C22U A45U C62U | 0.671 |
| C22U A57G A70U | 0.591 |
| C22U A57G C60A | ≤ 0.5 |
| C22U A65G G68C | 0.534 |
| C22U A69C | 0.876 |
| C22U A70C | 0.859 |
| C22U C24A A42G | ≤ 0.5 |
| C22U C24A A70U | ≤ 0.5 |
| C22U C24G C30G | ≤ 0.5 |

| Variant | yeast fitness |
| --- | --- |
| C22U C24G U47C C61A | ≤ 0.5 |
| C22U C24U C27U C31U C62U | ≤ 0.5 |
| C22U C24U G51C | ≤ 0.5 |
| C22U C27G C31U G68A | ≤ 0.5 |
| C22U C27G U28G U59C | ≤ 0.5 |
| C22U C27U C33G G44C | ≤ 0.5 |
| C22U C27U U54G | ≤ 0.5 |
| C22U C29A | 0.543 |
| C22U C29A C55G A65U G67A | 0.578 |
| C22U C29G A36U G41C A45C C49U U54C C61U | ≤ 0.5 |
| C22U C29U A40C | 0.667 |
| C22U C29U G41A G48A C62A | 0.611 |
| C22U C30A A40U A43U | ≤ 0.5 |
| C22U C30A C34U G38C | ≤ 0.5 |
| C22U C30G A36U C46G | ≤ 0.5 |
| C22U C30G C49U | ≤ 0.5 |
| C22U C30G C61U A65C C66U | ≤ 0.5 |
| C22U C30U A37G | 0.526 |
| C22U C30U A57G | ≤ 0.5 |
| C22U C30U C33U A45C C66U | ≤ 0.5 |
| C22U C31A C34U A36C A45C C61U U64A | ≤ 0.5 |
| C22U C31G G38A U47A | ≤ 0.5 |
| C22U C31G U64A C66A | ≤ 0.5 |
| C22U C31U A45U C55U A70U | ≤ 0.5 |

| Variant | yeast fitness |
| --- | --- |
| C22U C33G A42C C49G G58C C62G | ≤ 0.5 |
| C22U C33G G58C | 0.525 |
| C22U C34A G56C A57U | ≤ 0.5 |
| C22U C34U G39A G44A G58C A65C | ≤ 0.5 |
| C22U C46A G58C C66U | ≤ 0.5 |
| C22U C46G C49A C60A A70C | ≤ 0.5 |
| C22U C46U G50C C55U A57U C62G A70U | ≤ 0.5 |
| C22U C49G U53A | 0.558 |
| C22U C49U | 0.816 |
| C22U C60G | 0.688 |
| C22U C60U C61A | ≤ 0.5 |
| C22U C61U | 0.72 |
| C22U C62G A69U | 0.586 |
| C22U G23A U54G A57U | ≤ 0.5 |
| C22U G23C G52C | ≤ 0.5 |
| C22U G25A G67C | 0.535 |
| C22U G25A U26G C62U A65U | 0.51 |
| C22U G38C C46U C66G | ≤ 0.5 |
| C22U G48A A65U | 0.773 |
| C22U G48A A69C | 0.741 |
| C22U G51A | 0.804 |
| C22U G52A A57U | ≤ 0.5 |
| C22U G52A C55A A69C | ≤ 0.5 |
